In ChEMBL document CHEMBL5712901, “DOT1L inhibition blocks multiple myeloma cell proliferation by suppressing IRF4-MYC signaling” (2019):
Activity calls are given as the source filed them. No cut-off for these calls is given here.

Experiments:
Format in all cases: functional, cell-based
Settings in all cases: time <= 14.0 day
MM1.S = assay: Antiproliferative activity against human MM1.S cells treated upto 14 days with replacement of fresh medium containing drug every 3 to 4 days by cell counting kit-8 method
In short: (§1)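 Screen of histone methylation modifier inhibitors: myeloma cells seeded at 3 × 10^4 to 1 × 10^5 cells/well, exposed to 1 μM inhibitor or DMSO for up to 14 days. Viability read by CCK-8 absorbance at early (days 3-4) and late (days 11-14) time points, normalized to DMSO; means of 5 replications, SEM, unpaired two-sided t-test.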

KMS-12-BM = assay: Antiproliferative activity against human KMS-12-BM cells treated upto 14 days with replacement of fresh medium containing drug every 3 to 4 days by cell counting kit-8 method; in short: as §1
KMS-12-PE = assay: Antiproliferative activity against human KMS-12-PE cells treated upto 14 days with replacement of fresh medium containing drug every 3 to 4 days by cell counting kit-8 method
In short: (§2)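 Screen of histone methylation modifier inhibitors in 6-well plates at 3 × 10^4 to 1 × 10^5 cells/well. Drug at 1 μM or DMSO for up to 14 days, with medium and drug refreshed every 3-4 days. CCK-8 read on days 3-4 and 11-14. Values normalized to DMSO; mean of 5 replications ± SEM; unpaired two-sided t-test.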

RPMI-8226 = assay: Antiproliferative activity against human RPMI-8226 cells treated upto 14 days with replacement of fresh medium containing drug every 3 to 4 days by cell counting kit-8 method; in short: as §2
U-266 = assay: Antiproliferative activity against human […] cells treated upto 14 days with replacement of fresh medium containing drug every 3 to 4 days by cell counting kit-8 method; in short: as §2

## N[C@@H]1C[C@H]1c1cc(F)cc(F)c1OCc1ccccc1
MM1.S
  Activity: inactive
KMS-12-BM
  Activity: inactive

## CC[C@H](C)n1cc(C)c2c(C(=O)NCc3c(C)cc(C)[nH]c3=O)cc(-c3ccc(N4CCNCC4)nc3)cc21
KMS-12-PE
  Activity: inactive

## COc1cc2c(NC3CCN(C(C)C)CC3)nc(C3CCCCC3)nc2cc1OCCCN1CCCC1
KMS-12-PE
  Activity: inactive

## O=C(O)c1ccc(CN2CCC(CN[C@@H]3C[C@H]3c3ccccc3)CC2)cc1
RPMI-8226
  Activity: inactive
U-266
  Activity: inactive
